This is an account of results in ChEMBL document CHEMBL1140666, “Synthesis and evaluation of alpha,beta-unsaturated alpha-aryl-substituted fosmidomycin analogues as DXR inhibitors” (Bioorg Med Chem Lett, 2007).

The nature of the assay: Inhibition of Escherichia coli DXR. Summed up: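 Recombinant E. coli DXR was used. Conversion of substrate DOXP to MEP was followed through the reaction's NADPH dependence, and IC50 was derived from this.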
Regarding `CC(=O)N(O)C/C=C(/c1cccs1)P(=O)(O)O`, the midpoint of inhibition, the IC50, lay at 42 µM. To `CC(=O)N(O)C/C=C(/c1cccc([N+](=O)[O-])c1)P(=O)(O)O` belongs more than 30 µM; to `CC(=O)N(O)C/C=C(\c1ccc(C#N)cc1)P(=O)(O)O`, 16 µM. With `O=CN(O)CCC(c1ccc(Cl)c(Cl)c1)P(=O)(O)O` (configuration not stated), half-maximal inhibition (IC50) was put at 0.059 µM. This IC50 is about 270-fold lower than that of the molecule before.

Molecule `CC(=O)N(O)C/C=C(\c1ccccc1)P(=O)(O)O` registered an IC50 of 5.7 µM. Against the preceding molecule, the IC50 is about 97-fold higher. For `CC(=O)N(O)CCCP(=O)(O)O` [FR-900098], the IC50 worked out at 0.032 µM. This IC50 is about 180-fold lower than that of the molecule before. To `CC(=O)N(O)C/C=C(/c1ccccc1)P(=O)(O)O` belongs more than 30 µM; to `O=CN(O)CCCP(=O)(O)O` [FOSMIDOMYCIN], 0.034 µM; to `CC(=O)N(O)C/C=C(\Br)P(=O)(O)O`, 0.45 µM. The result for `CC(=O)N(O)C/C=C(\c1ccc(Cl)c(Cl)c1)P(=O)(O)O` reads 5.5 µM; that for `CC(=O)N(O)C/C=C(/c1ccsc1)P(=O)(O)O`, more than 30 µM; that for `CC(=O)N(O)C/C=C(/c1ccc([N+](=O)[O-])cc1)P(=O)(O)O`, 34 µM.
